“Also recorded” adds a separate entry of the source. Where two headings read alike, the source gives them in different places. One block for each compound: values may come before it.
Tests used:
[1] = Steady-state plasma pharmacokinetics of abacavir; assay type: in vivo, human (HIV-infected subjects); details: for Change in plasma ABC concentrations: in the presence of raltegravir versus ABC alone
[2] = cited from earlier work
[3] = assay type: in vivo, human (HIV-infected subjects); details: human, plasma, 400 mg
Procedure, shortened: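 HIV-infected adults on a steady-state nucleoside backbone (600 mg once daily, plus two NRTIs, no tenofovir) were randomized 1:1 to a crossover: boosted protease inhibitor 900/100 mg once daily or integrase inhibitor 400 mg twice daily, 14 days each. On days 15 and 29, after a standardized breakfast, serial plasma was drawn over 24 h (protease inhibitor, booster) or 12 h (integrase inhibitor) and measured by a validated assay. Non-compartmental linear–linear trapezoidal AUC0–24 or AUC0–12.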

[4] = Steady-state intracellular carbovir triphosphate; assay type: in vivo, human (HIV-infected subjects)
[5] = in the presence of darunavir/ritonavir versus ABC alone
[6] = with darunavir/ritonavir versus ABC alone
[7] = with raltegravir versus ABC alone
[8] = PBMC, ABC 600 mg once daily alone, steady state, n=19

AUC(0-t) ([1]; human, plasma, 600 mg): 13500 ng·h/mL | Cmax ([1]; human, plasma, 600 mg): 4010 ng/mL | concentration at 24 h ([1]; human, plasma, 600 mg): 4.3 ng/mL | Decrease in plasma ABC AUC (exposure) [1, 5]: 27% | Decrease in plasma ABC Cmax [1, 5]: 22% | Decrease in plasma ABC Ctrough [1, 5]: 38% | Change in plasma ABC concentrations [1]: No significant changes | Change in plasma ABC concentrations ([1]; listed as abacavir): no changes | Inter-individual variability in ABC Ctrough ([1]; plasma, across study phases): > 87% | Plasma ABC Ctrough, GMR (90% CI) [1, 6]: 0.62 (0.50, 0.77) | Plasma ABC Ctrough, GMR (90% CI) [1, 7]: 0.83 (0.62, 1.11)
Compound: Nc1nc(NC2CC2)c2ncn([C@H]3C=C[C@@H](CO)C3)c2n1 [ABC, abacavir]
Decrease in ABC plasma exposure ([2]; in combination with boosted atazanavir): 17% | Decrease in ABC plasma exposure ([2]; in combination with boosted lopinavir): 32% | Decrease in ABC plasma exposure ([2]; in combination with boosted tipranavir): 40% | Increase in ABC plasma exposure ([2]; with high doses of ethanol): 41%

AUC(0-t) [3]: 2410 ng·h/mL
Compound: Cc1nnc(C(=O)NC(C)(C)c2nc(C(=O)NCc3ccc(F)cc3)c(O)c(=O)n2C)o1 [raltegravir]

Intracellular CBV-TP Cmax, geometric mean (90% CI) [4, 8]: 329 (298, 450) fmol/million cells | Intracellular CBV-TP Ctrough, geometric mean (90% CI) [4, 8]: 107 (96, 143) fmol/million cells | Inter-individual variability in intracellular CBV-TP pharmacokinetic parameters ([4]; during coadministration of ABC and darunavir/ritonavir or raltegravir): > 43% | Decrease in intracellular CBV-TP Ctrough [4, 5]: 32% | Decrease in intracellular CBV-TP Ctrough ([4]; in the presence of raltegravir versus ABC alone, not statistically significant): 43% | Intracellular CBV-TP Ctrough, GMR (90% CI) [4, 6]: 0.68 (0.48, 0.95) | Intracellular CBV-TP Ctrough, GMR (90% CI) [4, 7]: 0.57 (0.33, 1.00)
Compound: Nc1nc(=O)c2ncn([C@H]3C=C[C@@H](COP(=O)(O)OP(=O)(O)OP(=O)(O)O)C3)c2[nH]1 [CBV-TP, carbovir 5′-triphosphate]
Intracellular CBV-TP AUC0–24, geometric mean (90% CI) [4, 8]: 4,459 (4,060, 5,802) fmol•h/million cells | Change in intracellular CBV-TP Cmax and AUC0–24 [4, 5]: no other significant change; also recorded: not significantly different | Change in intracellular CBV-TP concentrations ([4]; in the presence of raltegravir versus ABC alone): did not lead to any significant alteration; also recorded: No significant changes
